The list is not random: actives were taken first. Their share in the collection is about 4.3%.
ALR H2O2 inh: human ALR oxidase inhibition via reduced H2O2; 3.8% of 290,000 active; purified ALR, DTT oxidation, H2O2 HRP-luminol luminescence; inhibition, % (no concentration beside the values);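 active = mean replicate inhibition above about 79%, with every replicate also reaching it, limit read from the data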
Target sequence (P55789 whole entry, looked up): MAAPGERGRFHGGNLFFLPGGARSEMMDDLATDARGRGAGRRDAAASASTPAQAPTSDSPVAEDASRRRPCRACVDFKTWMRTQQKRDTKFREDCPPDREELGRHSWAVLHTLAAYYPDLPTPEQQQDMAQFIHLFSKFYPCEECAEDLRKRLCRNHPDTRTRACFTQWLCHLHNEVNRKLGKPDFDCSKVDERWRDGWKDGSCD
Rtt109 Vps75: inhibitors of Candida albicans Rtt109/Vps75 histone acetyltransferase | inhibition, % at 34.9 µM | 0.16% of 330,000 active | purified Rtt109/Vps75, ThioGlo CoA-SH fluorescence, 4 h | Q5AAJ8;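 active = inhibition of at least 50% in every replicate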
DYRK1A inh: inhibitors of rat Dyrk1A kinase; Q63470; ADP-Glo luminescence, NFATc1 peptide; inhibition, % at 12.5 µM; 0.43% of 310,000 active; in the data active = inhibition above about 50%;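 also: plate controls were vehicle with enzyme for no effect and no enzyme for full effect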
CAL PDZ FP-1: inhibitors of human CAL PDZ peptide binding. Q9HD26. inhibition, % at 20 µM. purified CAL PDZ, TMR-peptide fluorescence polarization, 1 h. 0.02% of 330,000 active;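 active = highest replicate inhibition of at least 40%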;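 also: plate controls were DMSO neutral control wells for no effect and unlabeled competitor peptide control wells for full effect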
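material = purified tagged CAL PDZ domain construct (CerCALP) | compound dosing = 20 µM, one dose | times = 1 h at RT | measured by = fluorescence polarization from S- and P-plane intensities, G-factor corrected | read-out = inhibition from polarization loss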
CAL PDZ FP-2: CAL PDZ (human) peptide binding inhibition; Q9HD26; purified CAL PDZ, TMR-peptide fluorescence polarization, 1 h; inhibition, % at 24.9 µM; 0.92% of 300,000 active; AID 602252;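 active = mean inhibition of at least 30% with at least half of replicates also reaching 30%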;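 also: 0% = DMSO neutral control and 100% = excess unlabeled competitor peptide PRC23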
* hit, by the source's call; nt = not tested or not shown.

SMILES	ALR H2O2 inh	Rtt109 Vps75	DYRK1A inh	CAL PDZ FP-1	CAL PDZ FP-2
Cc1nn(-c2nnc(C)c(=O)[nH]2)c(C)c1SCC(=O)Nc1ccc(C(C)C)cc1	98*	8	-4	0	0
O=C(O)c1ccccc1Cc1ccc2c(c1)CCCC2	nt	-17	-6	-1	-12
c1ccc2c(c1)OCC(c1csc3ncnc(N4CCCCC4)c13)O2 (stereo not drawn)	-2	1	-3	nt	5
Cn1c(=O)cc(OCC(=O)NCCCN2CCN(Cc3ccccc3)CC2)c2ccccc21	-17	-3	-1	0	39*
COC(=O)C1CCN(C(=O)C2CCC(=O)N(CCCc3ccccc3)C2)CC1 (stereo not drawn)	-2	-4	0	-1	69*
Cc1cccc(C(=O)N[C@H](C(=O)Nc2nc3ccc(S(C)(=O)=O)cc3s2)C(C)C)c1	3	31	32	-2	4
CCOC(=O)N1CCN(C(=O)C2CCN(C(=O)c3ccc([N+](=O)[O-])cc3)CC2)CC1	-5	-10	4	0	77*
CCN(CC)S(=O)(=O)c1cccc(NC(=O)c2ccc(Sc3nncn3C)c([N+](=O)[O-])c2)c1	-9	5	11	-2	-1
Cc1sc2nc(CSC(C)C(=O)Nc3ccc(C(N)=O)cc3)[nH]c(=O)c2c1C (stereo not drawn)	100*	3	nt	-1	nt
C/C=C/c1cc(OC)c2c(c1)[C@H](C)[C@@H](c1ccc(O)c(OC)c1)O2	63	2	-4	0	-1
Cc1cc(Cl)ccc1N(CC(=O)NCCSCc1ccco1)S(C)(=O)=O	2	-7	2	2	99*
O=c1c(-c2n[nH]c(=S)n2-c2ccccc2)cccn1Cc1cccc(Cl)c1	93*	4	nt	-1	-3
CSc1ccc(CNc2ccccc2)cc1	90*	nt	nt	nt	nt
CCCOc1ccc(C2=CSC3=NCCN23)cc1	67	2	-5	0	11
Cc1ccc(C(=O)NCC(=O)OCC(=O)Nc2cc(C)c(C)cc2[N+](=O)[O-])cc1	-10	7	-48	-2	-22
COC(=O)c1cc(Br)ccc1NC(=O)CCNC(=O)c1ccco1	21	-9	-5	-2	-3
COc1ccccc1NC(=O)c1ccc(N)cc1	-12	1	nt	-3	1
CCn1cc(SCC(=O)NCC2CCCO2)c2ccccc21 (stereo not drawn)	98*	-7	0	0	nt
Cc1cc(OCc2nc3ccccc3s2)ccc1N	98*	-2	2	0	-2
CC(OC(=O)CCCCCN=C1NS(=O)(=O)c2ccccc21)C(=O)Nc1cc(Cl)cc(Cl)c1 (stereo not drawn)	2	7	1	-1	-4
CC(C)Nc1nc(NC(C)C)nc(Oc2ccc(/C=N/O)cc2)n1	nt	-2	5	1	-1
CCOc1c(C)cc(S(=O)(=O)NCc2ccccn2)c(C)c1C	0	4	3	nt	67*
Cc1ccc(OCCC(=O)OCC(=O)Nc2cc(S(=O)(=O)N(C)C)ccc2C)cc1	-2	-8	-5	0	nt
C=CCOc1ccccc1CNc1ccc2[nH]c(=O)[nH]c2c1	99*	-4	3	0	-6
CCCC1CCc2[nH]nc(C(=O)NN)c2C1 (stereo not drawn)	42	-4	-1	0	-7
SMILES	ALR H2O2 inh	Rtt109 Vps75	DYRK1A inh	CAL PDZ FP-1	CAL PDZ FP-2
COc1ccc(C(=O)c2ccc(N3CCOCC3)c([N+](=O)[O-])c2)cc1	-3	5	-5	-2	-5
CCC(=O)OC1(C)C(=O)C2=COC(c3ccc(OC)cc3)=CC2=C(Br)C1=O (stereo not drawn)	-2	3	0	9	2
N#C/C(=N\Nc1ccc(Br)cc1)C(=N)N1CCOCC1	98*	7	-2	-3	-4
C=CCn1c(CCSCc2ccc(OC)c(C)c2)n[nH]c1=S	44	3	2	1	-6
CC(C)C(NC(=O)CN1C(=O)c2ccccc2C1=O)c1ccccc1 (stereo not drawn)	-16	3	0	-2	1
COc1ccccc1N1CCN(C/C(O)=C(\C#N)c2nc(-c3ccccc3)cs2)CC1	1	0	-1	1	2
COc1cc(/C=C/c2[nH]c(=O)[nH]c(=O)c2[N+](=O)[O-])cc(OC)c1O	95*	3	nt	-1	-2
CCN(CC)c1ccc(/C=N/NC(=O)C2CC2)cc1	100*	-9	-2	-2	-2
Cc1cc(C)n(Cc2ccccc2Cl)n1	-6	-2	nt	nt	41*
O=C(NCCc1ccccc1F)C1CC(=O)N(c2cccc(C(F)(F)F)c2)C1 (stereo not drawn)	nt	-4	-2	-1	2

Screening data as filed in PubChem.
